Measurements reported in ChEMBL document CHEMBL1131298 (J Med Chem, 1998).

Assays:
[1] = Kinetic parameter(rate of catalysis) was evaluated; type: ADME
[2] = Kinetic parameter (half-life prodrug/drug) was evaluated; type: ADME
How it was run: (§1)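 10 mM stocks diluted 100-fold to 100 µM in CPG2 assay buffer (100 mM Tris-HCl pH 7.3, 260 µM ZnCl2) at 37 °C. Remaining starting material followed by isocratic C18 HPLC in 10 mM ammonium acetate pH 5.0/methanol, UV at compound-specific wavelength, via repeat injections every 7.5 min or fresh-vial injections every 1 min.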

[3] = Cytotoxicity was evaluated against LS174T-stCPG2(Q)3-expressing cell clone; type: functional; details: Homo sapiens
How it was run: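 LS174T colon cells stably transfected with surface-tethered mutant CPG2 (stCPG2(Q)3) plasmid; 2 × 10^6 cells seeded, confluent at 48 h. Compound added from DMSO stock in full medium, a similar dose re-added after 1 h, then 20 h more. Cells reseeded in quadruplicate at ~2 × 10^3/well, grown to control confluence; sulforhodamine-B at 590 nm, IC50 by interpolation.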

[4] = Kinetic parameter (half-life) was evaluated; NA ='Not applicable'; type: ADME; how it was run: as §1

Structure (SMILES)	k cat [1]	T1/2 [2]	IC50 [3]	T1/2 [4]
O=C(O)CC[C@H](NC(=O)Nc1ccc(COC(=O)Nc2ccc(N(CCCl)CCCl)cc2)cc1)C(=O)O	50 s⁻¹	7.6 min	0.46 µM	–
CS(=O)(=O)OCCN(CCCl)c1ccc(C(=O)O)cc1	–	–	27.8 µM	–
O=C(O)CC[C@H](NC(=O)Oc1ccc(COC(=O)Oc2ccc(N(CCCl)CCCl)cc2)cc1)C(=O)O	< 10 s⁻¹	13.7 min	0.42 µM	–
O=C(O)CC[C@H](NC(=O)Nc1ccc(COC(=O)Oc2ccc(N(CCCl)CCCl)cc2)cc1)C(=O)O	< 10 s⁻¹	0.3 min	0.48 µM	–
Oc1ccc(N(CCF)CCF)cc1	–	–	323 µM	Not Active
O=C(O)CC[C@H](NC(=O)Nc1ccc(COC(=O)Oc2ccc(N(CCF)CCF)cc2)cc1)C(=O)O	–	< 10 min	264 µM	–
O=C(O)CC[C@H](NC(=O)Nc1ccc(CO)cc1)C(=O)O	65.4 s⁻¹	–	–	–
O=C(O)CC[C@H](NC(=O)Oc1ccc(CO)cc1)C(=O)O	140 s⁻¹	–	–	Not Active
Nc1ccc(N(CCF)CCF)cc1	–	–	121 µM	–
O=C(O)CC[C@H](NC(=O)Oc1ccc(COC(=O)Nc2ccc(N(CCF)CCF)cc2)cc1)C(=O)O	50 s⁻¹	–	257 µM	Not Active
O=C(O)CC[C@H](NC(=O)Oc1ccc(COC(=O)Oc2ccc(N(CCF)CCF)cc2)cc1)C(=O)O	< 10 s⁻¹	–	128 µM	Not Active
O=C(O)CC[C@H](NC(=O)Oc1ccc(COC(=O)Nc2ccc(N(CCCl)CCCl)cc2)cc1)C(=O)O	< 10 s⁻¹	8.1 min	0.62 µM	–
O=C(O)CC[C@H](NC(=O)Nc1ccc(COC(=O)Nc2ccc(N(CCF)CCF)cc2)cc1)C(=O)O	50 s⁻¹	0.4 min	184 µM	–
